Reference: the EternaBench riboswitch data

Tested on: MS2 coat protein
Assay: apparent Kd, MS2 coat protein; higher = weaker binding; RNA-MaP array; FMN 200 µM where present
How it was run: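 Each design was made on Illumina sequencing-chip clusters by stalled E. coli RNA polymerase and titrated with SNAP-549-labelled MS2 coat protein from 0.7 or 1.5 nM, doubling to 3 µM, in the absence and then the presence of constant ligand. The buffer was 100 mM Tris-HCl pH 7.5, 80 mM KCl, 4 mM MgCl2, BSA, DTT, yeast tRNA and Tween-20. The apparent Kd is the median of filtered per-cluster fits of binding curves, with green signal normalised to red-channel RNA signal and control-cluster median Fmax.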

[1] = designed as: OFF switch for flavin mononucleotide, no ligand
[2] = ligand present: flavin mononucleotide, designed as: OFF switch for flavin mononucleotide
[3] = designed as: ON switch for flavin mononucleotide, no ligand
[4] = ligand present: flavin mononucleotide, designed as: ON switch for flavin mononucleotide

UGGUAACAUGAGGAUCACCCAUGUCAGGAUAUCAGUAAGAAUAGAUUAGAGUAGAAGAUGAGAAGGGACUAUAU
apparent Kd [1]: 31.9 nM
apparent Kd [2]: 29.5 nM

CCGGAUAUGCAGGAUAUCGUAUCGGAAACGAUACGAGAAGGGUAUACAUGAGGAUCACCCAUGUGUCCUACCGG
apparent Kd [1]: 23 nM
apparent Kd [2]: 33.1 nM

UGUACUCAAAGAGUACCAAUACGAACAUGAGGAUCACCCAUGUAGGAUAUGCUACUCAAAGAGUAGCAGAAGGACAUGUGCCUA
apparent Kd [1]: 19 nM
apparent Kd [2]: 76.3 nM

CCGUUGAUGGGACAGGAUAUGACUGUCGUCACAUGAGGAUCACCCAUGUCCCGGCAAUGCCACCGUUAGAAGGGUCCCGUCUCGG
apparent Kd [3]: 16 nM
apparent Kd [4]: 15.9 nM

CAGGAUAGAGGAUAUACAUAGAUACAGAUUCAUGUGGUCCUACAUGAGGAUCACCCAUGUAGAAGGCUAUCCUG
apparent Kd [1]: 166 nM
apparent Kd [2]: 30 nM

AUCAGCUCGUGAGGAUAUACAUGAUAGAUCGAUUAAUUAAUUAAUUUAACAUGAGGAUCACCCAUGUAGAAGGCACGAGCUGAU
apparent Kd [1]: 56.1 nM
apparent Kd [2]: 61.7 nM

GAUUCACAUGAGGAUCACCCAUGUCGUUUUAUGGGAGGAUAUACGUGGACCGUAGUCCGCGUAGAAGGCCUAAUUG
apparent Kd [3]: 102 nM
apparent Kd [4]: 30.4 nM

AAGUAGAUCCGAGGAUAUACAAGGCGGAAACGCUACAUGAGGAUCACCCAUGUAGAAGGCGGAUCUACAGGUACUAAAGUACCA
apparent Kd [1]: 5.84 nM
apparent Kd [2]: 10.5 nM

GGGUAUAAACCCGUCUCCGCUCAACCAGAAGGGCACGAUAAUAUUACAUGAGGAUCACCCAUGUUGCAGGAUAUGGUGAGCCUC
apparent Kd [3]: 363 nM
apparent Kd [4]: 66.9 nM

GGACGUCACAUUAACAUGAGGAUCACCCAUGUCUAUAGACAUGAGGAUAUGGAUCCUAAUUGGAUCCAGAAGGCAUGGACGUCC
apparent Kd [3]: 787 nM
apparent Kd [4]: 46.3 nM

GAGUGAUUAGGAUAUACAUGAGGAUCACCCAUGUGCUUCAGCUAGGAGACUAGCAUUGGUAGAAGGAAUUACUC
apparent Kd [1]: 16.3 nM
apparent Kd [2]: 57.1 nM

CGUGACGACAUAGGAUAUUGAUACAUGAGGAUCACCCAUGUCAACCAUUUAUCUCAAAUUGUUGACAAGAAGGAUGUGGUCACG
apparent Kd [3]: 263 nM
apparent Kd [4]: 13.6 nM

CGCUCAAUUACUUUGAAUAGAAUCAGAAGGCGUAACAUGAGGAUCACCCAUGUAUUGACGUGUAACGAGGAUAUGAAUUGAGCG
apparent Kd [1]: 4.7 nM
apparent Kd [2]: 4.57 nM

AUCUACCUAGGAUAUACAUGAGGAUCACCCAUGUACAGUUUCAACUAGGGAAACACACGUAGAAGGAGGUAGAU
apparent Kd [1]: 13.6 nM
apparent Kd [2]: 32.6 nM

AUAAUUUUAUAUAUCUUUUUUAUCAGAAGGCAUAACAUGAGGAUCACCCAUGUAUAUUAUAGUUAUGAGGAUAUGAUUUAGUUA
apparent Kd [1]: 10.2 nM
apparent Kd [2]: 11.4 nM

GAUGAGGUAGGAUAUACGAGAAUAUAGGGUAGAUAUAUAACACAUGAGGAUCACCCAUGUAGAAGGACCAGUAG
apparent Kd [1]: 38.4 nM
apparent Kd [2]: 89.9 nM

CUUUCGUGAGGAUAUGUGGCUUCGAUCGUGAAAUCGAGGCUACAGAAGGCACAUGAGGAUCACCCAUGUUCCUC
apparent Kd [1]: 34.3 nM
apparent Kd [2]: 410 nM

UCGCCUUAGUAAGGAUAUCACAUGAGGAUCACCCAUGUGGGCGUGACACGGUGAGAAGGUACGCGGCGAAGGUGCCAAGGCAUC
apparent Kd [1]: 387 nM
apparent Kd [2]: 44 nM

GAUUUGUGAGGAUAUACAUGAGGAUCACCCAUGUGUGUCCAUACGCGUGAGUCUUCAUGUAGAAGGCGCGGGUC
apparent Kd [1]: 17.1 nM
apparent Kd [2]: 15.6 nM

AACCAUGAGCGAGGAUAUCACCCUACGGAGUGGUGAGAAGGCGCAACAUGAGGAUCACCCAUGUACAAAUGCGGGACCCUUUUC
apparent Kd [1]: 31 nM
apparent Kd [2]: 92.6 nM

GGAGCUCCUGACAUGAGGAUCACCCAUGUUCAAUUAUUAAAUCAGGAUAUCGUCUCGAAACGAGACGAGAAGGGAUAUGCUCCU
apparent Kd [3]: 5.89 nM
apparent Kd [4]: 6.2 nM

CAGCGCUGUCGAGAGGAUAUGCGGUGAUGGACAUGAGGAUCACCCAUGUUAGCGGUAGCAUUACGGUAGAAGGCUCUACAGCUGC
apparent Kd [3]: 31 nM
apparent Kd [4]: 13.2 nM

GCGUUGAACGAGAAGGCCAAUACAUGAGGAUCACCCAUGUUUAGAUGUUUUGGAGGAUAUCGUACGUCGUCUCAUGAGCAACGC
apparent Kd [1]: 6.68 nM
apparent Kd [2]: 7.92 nM

GGGCCCGGUGUGAGGAUAUCGGGUUUGAAAGGGCCCGAGAAGGCACAUGAGGAUCACCCAUGUAAGCCGGGCCC
apparent Kd [1]: 15.4 nM
apparent Kd [2]: 14.4 nM

AAGUCUGGACGAGGAUAUCAGUUGUAUCUAGAAUCAACAUGAGGAUCACCCAUGUUGCAAUAGGGUGAGAAGGCGUUUGGGCAA
apparent Kd [3]: 81.8 nM
apparent Kd [4]: 18.1 nM

GCCAUGCUGGUGACGGAUAACACAUGAGGAUCACCCAUGUACAGAAGGCGGAAUUAGCGUAGGACCGAGGAUAUGUACGUGAGG
apparent Kd [1]: 89.5 nM
apparent Kd [2]: 26.4 nM

UACAAUCUAUCUGAGGAUAUCAUGCAUUACACAUGAGGAUCACCCAUGUGCAGGAAAACUGCAUAUGAGAAGGCAGAUAGAUUGU
apparent Kd [3]: 561 nM
apparent Kd [4]: 23.8 nM

GUUGUUUGAGGAUAUACAUGAGGAUCACCCAUGUGUGUCCAUACGCGUGAGUCUUCGUGUAGAAGGCGGGCGGC
apparent Kd [1]: 13.7 nM
apparent Kd [2]: 14.7 nM

GCGCGAAGCUAGGAUAUGGGAGCCGAAAGGCUCCCAGAAGGAGCCACAUGAGGAUCACCCAUGUGGUGAUCCUG
apparent Kd [1]: 18.6 nM
apparent Kd [2]: 38.6 nM

GUAAUUAUAUAGGAUAUCGAACUUAUUAUUUAACGAGAAGGAUGAACAUGAGGAUCACCCAUGUGGUAUCAUGG
apparent Kd [1]: 156 nM
apparent Kd [2]: 190 nM

GUGAAACAUGAGGAUCACCCAUGUCAGGAUAUGAUACUAUGUACUUCGGUACAUAGUAUCAGAAGGGACAGUGA
apparent Kd [1]: 77.9 nM
apparent Kd [2]: 101 nM

GCUUUAUAGAUCCAUUUUAACAACAUGAGGAUCACCCAUGUGCAGGAUAUCGUUUGUUUUAUAUUCGAGAAGGGCAAAUUCAUC
apparent Kd [1]: 37.9 nM
apparent Kd [2]: 93.1 nM

CCGGAAGUAGAGGAUAUAGGAGUCGAUAGACUCCUAGAAGGCUAUACAUGAGGAUCACCCAUGUGUCCUACCGG
apparent Kd [1]: 19.6 nM
apparent Kd [2]: 31 nM

UUCAGCUCGUCAGGAUAUACGUCACUGCUUCGGCAGUGUGGUAAGAUCACAUGAGGAUCACCCAUGUAGAAGGGACGAGCUGAA
apparent Kd [1]: 12.5 nM
apparent Kd [2]: 254 nM

GCCUCACAUGAGGAUCACCCAUGUCAGGAUAUCUAAGGCGAAGUGCAAGCACCUCGUGAGAGAAGGGACGUCAA
apparent Kd [1]: 23.2 nM
apparent Kd [2]: 47.6 nM

GCAAAUUAGUGAGGAUAUACAUAAUUUAUUUCUGUAGAAGGCACAAACCUCAAGACAUGAGGAUCACCCAUGUGGUAUUUAAGC
apparent Kd [1]: 155 nM
apparent Kd [2]: 415 nM

GUUUCUAUAUGUUUUAUUUAACAGUCAGAAGGUGAUACUACGACAUGAGGAUCACCCAUGUAAUUCAAGGAUAUGAACUUAAUC
apparent Kd [3]: 1060 nM
apparent Kd [4]: 517 nM

CGGGAGUCAGGAUAUACGAACAUGUCGCCAGAUGUCAAGGUACAUGAGGAUCACCCAUGUAGAAGGGAGGAGUU
apparent Kd [1]: 91.9 nM
apparent Kd [2]: 56.6 nM

ACAUGAGGAUCACCCAUGUAGAAUGAAGAAGGUAGUUACUUGAGACUCACCCAUGUACAUAGGACUAAGGAUAUUCUAAUAAUU
apparent Kd [3]: 14.5 nM
apparent Kd [4]: 8.5 nM

ACCGUAUGAACAUGAGGAUCACCCAUGUAUUCGAAAAGGAAUGAGGAUAUCGAUAGCAAAGCUAUCGAGAAGGCAUGGGACGGU
apparent Kd [3]: 255 nM
apparent Kd [4]: 60.4 nM

GUAAUUACGAGAGGAUAUUGACAUGAGGAUCACCCAUGUAUUUGGGAGUGUUCACUGAAUUCUUACGAGAAGGCUCGUAAAUAC
apparent Kd [1]: 213 nM
apparent Kd [2]: 214 nM

AAGUAUAGAGGAUAUAGUGAGUACUACAUGAGGAUCACCCAUGUUCUUCAAAACGUAUUUCUAGAAGGCUGUUAAA
apparent Kd [1]: 45.3 nM
apparent Kd [2]: 86.7 nM

GUGCCUUGGGAGAAGGCCCAAUGCAAAGCAUAGGGAGGAUAUCCAUAUAAUAAAUAAACAUGAGGAUCACCCAUGUGGCACAAA
apparent Kd [3]: 19.4 nM
apparent Kd [4]: 12 nM

AGAGAUGACGAAGGAUAUGGAUACAUGAGGAUCACCCAUGUUUAUAUAGUGAAAUUGAUUGAAUUCCAGAAGGUCGAAUAAAAG
apparent Kd [1]: 46.7 nM
apparent Kd [2]: 36.9 nM

GUCAGCUCGUGAGGAUAUACAUGUGCUGGAGACAGCACUAAAGAUUUCACAUGAGGAUCACCCAUGUAGAAGGCACGAGCUGAU
apparent Kd [1]: 16.4 nM
apparent Kd [2]: 37.4 nM

GGAUUGGACAGAGGAUAUACGUGCUAGAGAUACUAGCAAAAUUUCCUCACAUGAGGAUCACCCAUGUAGAAGGCUGUCCUAUCG
apparent Kd [1]: 15.6 nM
apparent Kd [2]: 378 nM

AAACAGUACGAGAAGGGCUACAUGAGGAUCACCCAUGUAGACGGUCGUGUGGCAGGAUAUCGAACACACCCAAAACGGUGCGUU
apparent Kd [1]: 5.9 nM
apparent Kd [2]: 7.43 nM

UUUCCACAUGAGGAUCACCCAUGUAAGGAUAUGUAGCGCGGGCUGGUGUCCGAGUGUUACAGAAGGUGCUGGCG
apparent Kd [1]: 26.3 nM
apparent Kd [2]: 33.7 nM
